ChEMBL document CHEMBL4689842, “EUbOPEN Chemogenomics Library wave 1” (2021)

Tested on: HEK-293T
Assay: Multiplex assay against HEK293T;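 for Population Tubulin-Different-Phenotype (%): share of the cells with healthy nuclei that show this phenotype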
Type: toxicity, cell-based
Conditions: human
In short: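 At seeding, live cells were stained with Hoechst33342, BioTracker Green Microtubule Cytoskeleton Dye, MitoTracker Red and Annexin V Alexa Fluor 680. After compound addition they were imaged on a CQ1 microscope at 37°C and 5% CO2, and CellPathfinder machine-learning gating sorted them into Hoechst high-intensity objects or normal cells, with normal cells further split into healthy, pyknosed or fragmented nuclei and pyknosed cells into mitotic or apoptotic. Tubulin, mitochondrial-mass and membrane-permeability phenotypes are given as per cents of cells with healthy nuclei.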

[1] = 12 h, 1 µM, compound concentration 1 uM, replicate 1
[2] = 12 h, 1 µM, compound concentration 1 uM, replicate 2
[3] = 12 h, 10 µM, compound concentration 10 uM, replicate 1
[4] = 12 h, 10 µM, compound concentration 10 uM, replicate 2
[5] = 24 h, 1 µM, compound concentration 1 uM, replicate 1
[6] = 24 h, 1 µM, compound concentration 1 uM, replicate 2
[7] = 24 h, 10 µM, compound concentration 10 uM, replicate 1
[8] = 24 h, 10 µM, compound concentration 10 uM, replicate 2
[9] = 48 h, 1 µM, compound concentration 1 uM, replicate 1
[10] = 48 h, 1 µM, compound concentration 1 uM, replicate 2
[11] = 48 h, 10 µM, compound concentration 10 uM, replicate 1
[12] = 48 h, 10 µM, compound concentration 10 uM, replicate 2

S=C(NCCCc1c[nH]cn1)NCCCN(Cc1ccc(Cl)c(Cl)c1)c1ccc(Br)cn1
Population Apoptotic (%) [1]: 47% | Population Fragmented Nuclei (%) [1]: 8% | Population Healthy Nuclei (%) [1]: 41% | Population Hoechst High Intensity Objects (%) [1]: 11% | Population Membrane Permeable-Phenotype (%) [1]: 4% | Population Mitochondria Different-Phenotype (%) [1]: 83% | Population Mitotic Cells (%) [1]: 52% | Population Normal (%) [1]: 88% | Population Pyknosed Nuclei (%) [1]: 49% | Population Tubulin-Different-Phenotype (%) [1]: 67% | Total Cell Count [1]: 310 | Population Apoptotic (%) [2]: 19% | Population Fragmented Nuclei (%) [2]: 5% | Population Healthy Nuclei (%) [2]: 44% | Population Hoechst High Intensity Objects (%) [2]: 3% | Population Membrane Permeable-Phenotype (%) [2]: 22% | Population Mitochondria Different-Phenotype (%) [2]: 29% | Population Mitotic Cells (%) [2]: 80% | Population Normal (%) [2]: 96% | Population Pyknosed Nuclei (%) [2]: 50% | Population Tubulin-Different-Phenotype (%) [2]: 54% | Total Cell Count [2]: 240 | Population Apoptotic (%) [3]: 88% | Population Fragmented Nuclei (%) [3]: 6% | Population Healthy Nuclei (%) [3]: 2% | Population Hoechst High Intensity Objects (%) [3]: 13% | Population Membrane Permeable-Phenotype (%) [3]: 22% | Population Mitochondria Different-Phenotype (%) [3]: 66% | Population Mitotic Cells (%) [3]: 11% | Population Normal (%) [3]: 86% | Population Tubulin-Different-Phenotype (%) [3]: 77% | Total Cell Count [3]: 356 | Population Apoptotic (%) [4]: 84% | Population Fragmented Nuclei (%) [4]: 5% | Population Healthy Nuclei (%) [4]: 3% | Population Hoechst High Intensity Objects (%) [4]: 6% | Population Membrane Permeable-Phenotype (%) [4]: 37% | Population Mitochondria Different-Phenotype (%) [4]: 50% | Population Mitotic Cells (%) [4]: 15% | Population Normal (%) [4]: 93% | Population Pyknosed Nuclei (%) [4]: 90% | Population Tubulin-Different-Phenotype (%) [4]: 100% | Total Cell Count [4]: 220 | Population Apoptotic (%) [5]: 61% | Population Fragmented Nuclei (%) [5]: 13% | Population Healthy Nuclei (%) [5]: 31% | Population Hoechst High Intensity Objects (%) [5]: 15% | Population Membrane Permeable-Phenotype (%) [5]: 8% | Population Mitochondria Different-Phenotype (%) [5]: 73% | Population Mitotic Cells (%) [5]: 38% | Population Normal (%) [5]: 84% | Population Tubulin-Different-Phenotype (%) [5]: 73% | Total Cell Count [5]: 308 | Population Apoptotic (%) [6]: 20% | Population Fragmented Nuclei (%) [6]: 4% | Population Healthy Nuclei (%) [6]: 40% | Population Hoechst High Intensity Objects (%) [6]: 6% | Population Membrane Permeable-Phenotype (%) [6]: 28% | Population Mitochondria Different-Phenotype (%) [6]: 17% | Population Mitotic Cells (%) [6]: 79% | Population Normal (%) [6]: 93% | Population Pyknosed Nuclei (%) [6]: 54% | Population Tubulin-Different-Phenotype (%) [6]: 52% | Total Cell Count [6]: 239 | Population Apoptotic (%) [7]: 82% | Population Fragmented Nuclei (%) [7]: 8% | Population Healthy Nuclei (%) [7]: 2% | Population Hoechst High Intensity Objects (%) [7]: 14% | Population Mitochondria Different-Phenotype (%) [7]: 85% | Population Mitotic Cells (%) [7]: 17% | Population Normal (%) [7]: 85% | Population Pyknosed Nuclei (%) [7]: 89% | Total Cell Count [7]: 366 | Population Apoptotic (%) [8]: 81% | Population Fragmented Nuclei (%) [8]: 7% | Population Healthy Nuclei (%) [8]: 4% | Population Hoechst High Intensity Objects (%) [8]: 12% | Population Membrane Permeable-Phenotype (%) [8]: 0% | Population Mitochondria Different-Phenotype (%) [8]: 22% | Population Mitotic Cells (%) [8]: 18% | Population Normal (%) [8]: 87% | Population Pyknosed Nuclei (%) [8]: 87% | Population Tubulin-Different-Phenotype (%) [8]: 100% | Total Cell Count [8]: 231 | Population Apoptotic (%) [9]: 49% | Population Fragmented Nuclei (%) [9]: 19% | Population Healthy Nuclei (%) [9]: 4% | Population Hoechst High Intensity Objects (%) [9]: 23% | Population Membrane Permeable-Phenotype (%) [9]: 41% | Population Mitochondria Different-Phenotype (%) [9]: 50% | Population Mitotic Cells (%) [9]: 50% | Population Normal (%) [9]: 76% | Population Pyknosed Nuclei (%) [9]: 75% | Population Tubulin-Different-Phenotype (%) [9]: 83% | Total Cell Count [9]: 320 | Population Apoptotic (%) [10]: 35% | Population Fragmented Nuclei (%) [10]: 5% | Population Healthy Nuclei (%) [10]: 26% | Population Hoechst High Intensity Objects (%) [10]: 13% | Population Membrane Permeable-Phenotype (%) [10]: 33% | Population Mitochondria Different-Phenotype (%) [10]: 20% | Population Mitotic Cells (%) [10]: 64% | Population Normal (%) [10]: 86% | Population Pyknosed Nuclei (%) [10]: 67% | Population Tubulin-Different-Phenotype (%) [10]: 53% | Total Cell Count [10]: 234 | Population Apoptotic (%) [11]: 71% | Population Fragmented Nuclei (%) [11]: 11% | Population Healthy Nuclei (%) [11]: 0% | Population Hoechst High Intensity Objects (%) [11]: 17% | Population Membrane Permeable-Phenotype (%) [11]: 0% | Population Mitochondria Different-Phenotype (%) [11]: 100% | Population Mitotic Cells (%) [11]: 28% | Population Normal (%) [11]: 82% | Population Pyknosed Nuclei (%) [11]: 87% | Total Cell Count [11]: 369 | Population Apoptotic (%) [12]: 87% | Population Fragmented Nuclei (%) [12]: 15% | Population Healthy Nuclei (%) [12]: 9% | Population Hoechst High Intensity Objects (%) [12]: 9% | Population Membrane Permeable-Phenotype (%) [12]: 5% | Population Mitochondria Different-Phenotype (%) [12]: 75% | Population Mitotic Cells (%) [12]: 12% | Population Normal (%) [12]: 90% | Population Pyknosed Nuclei (%) [12]: 74% | Population Tubulin-Different-Phenotype (%) [12]: 100% | Total Cell Count [12]: 230
